Results taken from ChEMBL document CHEMBL4038284, “Synthesis of novel quinoline-based 4,5-dihydro-1H-pyrazoles as potential anticancer, antifungal, antibacterial and antiprotozoal agents” (Eur J Med Chem, 2017).

Key:
Type in all cases: functional
SF-268 = assay: Growth inhibition of human SF268 cells incubated for 48 hrs by sulforhodamine B assay; conditions: SF-268, 48 h
Procedure, shortened: (§1)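 Five-dose NCI SRB assay at 100, 10, 1.0, 0.1 and 0.01 μM for 48 h at 37 °C, 5% CO2. Medium was RPMI-1640 with 5% FBS and 2 mM glutamine. Time-zero plates were TCA-fixed at compound addition, A515 read after SRB staining. GI50 was solved from [(Ti−Tz)/(C−Tz)]×100 = 50. Values beyond the tested range are given as > or <.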

UACC-257 = assay: Growth inhibition of human UACC257 cells incubated for 48 hrs by sulforhodamine B assay; conditions: UACC-257, 48 h
Procedure, shortened: (§2)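 NCI-60 panel cells grown in RPMI-1640 with 5% FBS and 2 mM L-glutamine, preincubated 24 h at 37 °C/5% CO2. Time-zero plates were TCA-fixed at compound addition. DMSO stocks were diluted in medium and tested at five final concentrations (100, 10, 1.0, 0.1, 0.01 µM) for 48 h. Cells were TCA-fixed, stained with SRB and read at 515 nm. GI50 = 50% lower net protein increase versus control.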

SK-MEL-5 = assay: Growth inhibition of human SK-MEL-5 cells incubated for 48 hrs by sulforhodamine B assay; conditions: SK-MEL-5, 48 h; for CC50: read-out: LC50 (the source's name)
Procedure, shortened: (§3)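 NCI 60-line screen. Cells in RPMI-1640 with 5% FBS and 2 mM L-glutamine, preincubated 24 h, then time-zero plates TCA-fixed. Compounds from DMSO stocks given at five final concentrations (100, 10, 1.0, 0.1, 0.01 µM) for 48 h at 37 °C, 5% CO2. Cells fixed with 10% TCA, SRB-stained, read at 515 nm. GI50 is the concentration giving 50% lower net protein increase versus control.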

IGROV-1 = assay: Growth inhibition of human IGROV1 cells incubated for 48 hrs by sulforhodamine B assay; conditions: IGROV-1, 48 h; for CC50: read-out: LC50 (the source's name); procedure, shortened: as §3
NCI-H522 = assay: Growth inhibition of human NCI-H522 cells incubated for 48 hrs by sulforhodamine B assay; conditions: NCI-H522, 48 h; for CC50: read-out: LC50 (the source's name); procedure, shortened: as §3
PC-3 = assay: Growth inhibition of human PC3 cells incubated for 48 hrs by sulforhodamine B assay; conditions: PC-3, 48 h; procedure, shortened: as §1
SK-OV-3 = assay: Growth inhibition of human SKOV3 cells incubated for 48 hrs by sulforhodamine B assay; conditions: SK-OV-3, 48 h; for CC50: read-out: LC50 (the source's name); procedure, shortened: as §3
SF-539 = assay: Growth inhibition of human SF539 cells incubated for 48 hrs by sulforhodamine B assay; conditions: SF-539, 48 h; procedure, shortened: as §2
NCI-H322M = assay: Growth inhibition of human NCI-H322M cells incubated for 48 hrs by sulforhodamine B assay; procedure, shortened: as §1
EKVX = assay: Growth inhibition of human EKVX cells incubated for 48 hrs by sulforhodamine B assay
Procedure, shortened: (§4)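 NCI five-dose SRB assay (100, 10, 1.0, 0.1, 0.01 µM) with 48 h exposure in RPMI-1640 with 5% FBS and 2 mM L-glutamine. Cells fixed with TCA and stained with SRB, read at 515 nm. GI50 is the concentration where [(Ti−Tz)/(C−Tz)]×100 = 50.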

UACC-62 = assay: Growth inhibition of human UACC62 cells incubated for 48 hrs by sulforhodamine B assay; conditions: UACC-62, 48 h; for CC50: read-out: LC50 (the source's name); procedure, shortened: as §3
MDA-MB-231 = assay: Growth inhibition of human MDA-MB-231 cells incubated for 48 hrs by sulforhodamine B assay; conditions: MDA-MB-231, 48 h; procedure, shortened: as §1
RPMI-8226 = assay: Growth inhibition of human RPMI8226 cells incubated for 48 hrs by sulforhodamine B assay; conditions: RPMI-8226, 48 h; for CC50: read-out: LC50 (the source's name); procedure, shortened: as §3
HOP-62 = assay: Growth inhibition of human HOP62 cells incubated for 48 hrs by sulforhodamine B assay; conditions: HOP-62, 48 h; procedure, shortened: as §4
HCT-15 = assay: Growth inhibition of human HCT15 cells incubated for 48 hrs by sulforhodamine B assay; conditions: HCT-15, 48 h; for CC50: read-out: LC50 (the source's name); procedure, shortened: as §3
DU-145 = assay: Growth inhibition of human DU145 cells incubated for 48 hrs by sulforhodamine B assay; conditions: DU-145, 48 h; for CC50: read-out: LC50 (the source's name); procedure, shortened: as §4
MDA-MB-468 = assay: Growth inhibition of human MDA-MB-468 cells incubated for 48 hrs by sulforhodamine B assay; conditions: MDA-MB-468, 48 h; procedure, shortened: as §1
M14 = assay: Growth inhibition of human M14 cells incubated for 48 hrs by sulforhodamine B assay; conditions: M14, 48 h; procedure, shortened: as §1
BT-549 = assay: Growth inhibition of human BT549 cells incubated for 48 hrs by sulforhodamine B assay; conditions: BT-549, 48 h; procedure, shortened: as §4
HOP-92 = assay: Growth inhibition of human HOP92 cells incubated for 48 hrs by sulforhodamine B assay; conditions: HOP-92, 48 h; procedure, shortened: as §1
NCI-H226 = assay: Growth inhibition of human NCI-H226 cells incubated for 48 hrs by sulforhodamine B assay; conditions: NCI-H226, 48 h; for CC50: read-out: LC50 (the source's name); procedure, shortened: as §3
CCRF-CEM = assay: Growth inhibition of human CCRF-CEM cells incubated for 48 hrs by sulforhodamine B assay; conditions: for CC50: read-out: LC50 (the source's name); procedure, shortened: as §3
SNB-75 = assay: Growth inhibition of human SNB75 cells incubated for 48 hrs by sulforhodamine B assay; conditions: SNB-75, 48 h; for CC50: read-out: LC50 (the source's name); procedure, shortened: as §3
NCI-H23 = assay: Growth inhibition of human NCI-H23 cells incubated for 48 hrs by sulforhodamine B assay; conditions: NCI-H23, 48 h; procedure, shortened: as §1
OVCAR-3 = assay: Growth inhibition of human OVCAR3 cells incubated for 48 hrs by sulforhodamine B assay; conditions: OVCAR-3, 48 h; procedure, shortened: as §1
U-251 = assay: Growth inhibition of human U251 cells incubated for 48 hrs by sulforhodamine B assay; conditions: U-251, 48 h; procedure, shortened: as §2
SF-295 = assay: Growth inhibition of human SF295 cells incubated for 48 hrs by sulforhodamine B assay; conditions: SF-295, 48 h; procedure, shortened: as §1
HCC 2998 = assay: Growth inhibition of human HCC2998 cells incubated for 48 hrs by sulforhodamine B assay; conditions: HCC 2998, 48 h; procedure, shortened: as §3
Hs-578T = assay: Growth inhibition of human Hs578T cells incubated for 48 hrs by sulforhodamine B assay; procedure, shortened: as §1
KM12 = assay: Growth inhibition of human KM12 cells incubated for 48 hrs by sulforhodamine B assay; conditions: KM12, 48 h; procedure, shortened: as §1
SN12C = assay: Growth inhibition of human SN12C cells incubated for 48 hrs by sulforhodamine B assay; procedure, shortened: as §2
[1] = read-out: LC50 (the source's name)

In the case of `COc1cccc2c1C(=O)c1c(O)c3c(c(O)c1C2=O)C[C@@](O)(C(=O)CO)C[C@@H]3O[C@H]1C[C@H](N)[C@H](O)[C@H](C)O1` [DOXORUBICIN], the GI50 (SF-268) is reported as 0.1 µM, the GI50 (UACC-257) is reported as 0.14 µM and the GI50 (SK-MEL-5) is reported as 0.08 µM. The CC50 (SK-MEL-5) was 0.49 µM, the GI50 (IGROV-1) was 0.17 µM and the CC50 (IGROV-1) was 100 µM. The GI50 (NCI-H522) was 0.03 µM, the CC50 (NCI-H522) was 2.8 µM and the GI50 (PC-3) was 0.32 µM. The GI50 (SK-OV-3) was 0.22 µM, the CC50 (SK-OV-3) was 100 µM and the GI50 (SF-539) was 0.12 µM. For the same compound, the GI50 (NCI-H322M) was 0.54 µM, the GI50 (EKVX) was 0.41 µM and the GI50 (UACC-62) was 0.14 µM. For the same compound, the CC50 (UACC-62) was 1.31 µM, the GI50 (MDA-MB-231) was 0.51 µM and the GI50 (RPMI-8226) was 0.08 µM. The CC50 (RPMI-8226) was 100 µM, the GI50 (HOP-62) was 0.07 µM and the CC50 (HCT-15) was 100 µM. It also gave a GI50 (DU-145) of 0.11 µM, a CC50 (DU-145) of 100 µM and a GI50 (MDA-MB-468) of 0.05 µM. The GI50 (M14) was 0.18 µM, the GI50 (BT-549) was 0.23 µM and the GI50 (HOP-92) was 0.1 µM. It also gave a GI50 (NCI-H226) of 0.05 µM, a CC50 (NCI-H226) of 6.4 µM and a GI50 (CCRF-CEM) of 0.08 µM. For the same compound, the CC50 (CCRF-CEM) was 100 µM, the GI50 (SNB-75) was 0.07 µM and the CC50 (SNB-75) was 3.3 µM. It also gave a GI50 (NCI-H23) of 0.15 µM, a GI50 (OVCAR-3) of 0.39 µM and a GI50 (U-251) of 0.04 µM. For the same compound, the GI50 (SF-295) was 0.1 µM, the GI50 (HCC 2998) was 0.26 µM and the GI50 (Hs-578T) was 0.33 µM. For the same compound, the GI50 (KM12) was 0.27 µM and the GI50 (SN12C) was 0.07 µM.
`COc1ccc(C(=O)/C=C/c2cccc(Nc3ccnc4cc(Cl)ccc34)c2)cc1` was tested, and the GI50 (SF-268) was 2.47 µM, the CC50 (SF-268; [1]) was > 100 µM and the GI50 (UACC-257) was 2.07 µM. For the same compound, the CC50 (UACC-257; [1]) was > 100 µM, the GI50 (SK-MEL-5) was 1.32 µM and the CC50 (SK-MEL-5) was > 100 µM. For the same compound, the GI50 (IGROV-1) was 1.44 µM, the CC50 (IGROV-1) was > 100 µM and the GI50 (NCI-H522) was 1.88 µM. The CC50 (NCI-H522) was > 100 µM, the GI50 (PC-3) was 2.51 µM and the CC50 (PC-3; [1]) was > 100 µM. The GI50 (SK-OV-3) was 2.22 µM, the CC50 (SK-OV-3) was > 100 µM and the GI50 (SF-539) was 1.7 µM. The CC50 (SF-539; [1]) was > 100 µM, the GI50 (NCI-H322M) was 2.69 µM and the CC50 (NCI-H322M; [1]) was > 100 µM. For the same compound, the GI50 (EKVX) was 1.75 µM, the LC50 (EKVX) was > 100 µM and the GI50 (UACC-62) was 1.19 µM. For the same compound, the CC50 (UACC-62) was > 100 µM, the GI50 (MDA-MB-231) was 1.91 µM and the CC50 (MDA-MB-231; [1]) was > 100 µM. The GI50 (RPMI-8226) was 0.57 µM, the CC50 (RPMI-8226) was > 100 µM and the GI50 (HOP-62) was 1.44 µM. The CC50 (HOP-62; [1]) was > 100 µM, the GI50 (HCT-15) was 2.04 µM and the CC50 (HCT-15) was > 100 µM. The GI50 (DU-145) was 2.45 µM, the CC50 (DU-145) was > 100 µM and the GI50 (MDA-MB-468) was 0.58 µM. For the same compound, the CC50 (MDA-MB-468; [1]) was > 100 µM, the GI50 (M14) was 1.6 µM and the CC50 (M14; [1]) was > 100 µM. For the same compound, the GI50 (BT-549) was 1.87 µM, the CC50 (BT-549; [1]) was > 100 µM and the GI50 (HOP-92) was 1.09 µM. The LC50 (concentration giving 50% net cell kill) (HOP-92) was > 100 µM, the GI50 (NCI-H226) was 1.78 µM and the CC50 (NCI-H226) was > 100 µM. The GI50 (CCRF-CEM) was 2.88 µM, the CC50 (CCRF-CEM) was > 100 µM and the GI50 (SNB-75) was 1.51 µM. For the same compound, the CC50 (SNB-75) was > 100 µM, the GI50 (NCI-H23) was 1.49 µM and the CC50 (NCI-H23; [1]) was > 100 µM. The GI50 (OVCAR-3) was 1.69 µM, the CC50 (OVCAR-3; [1]) was > 100 µM and the GI50 (U-251) was 1.73 µM. For the same compound, the CC50 (U-251; [1]) was 23.7 µM, the GI50 (SF-295) was 0.69 µM and the CC50 (SF-295; [1]) was > 100 µM. The CC50 (HCC 2998; [1]) was > 100 µM, the GI50 (Hs-578T) was 3.18 µM and the CC50 (Hs-578T; [1]) was > 100 µM. The GI50 (KM12) was 2.45 µM, the CC50 (KM12; [1]) was > 100 µM and the GI50 (SN12C) was 1.3 µM. The CC50 (SN12C; [1]) was > 100 µM.
